Assay results published in ChEMBL document CHEMBL1153864, “Phase transfer catalyzed synthesis of bis-quinolines: antileishmanial activity in experimental visceral leishmaniasis and in vitro antibacterial evaluation” (Eur J Med Chem, 2009).
≈ marks a conversion by molar mass, not a printed value.

Legend:
[1] = tested on: Leishmania donovani; assay: Antileishmanial activity against Leishmania donovani MHOM/IN/1983/AG83 promastigotes after 4 hrs by MTT assay; type: functional, organism-based; settings: MHOM/IN/1983/AG83, 4 h
In short: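 AG83 promastigotes kept at 22 °C in M199 + 10% FBS. Log-phase cells (2×10^6/ml) exposed 2 h at 22 °C to 1, 3, 5, 7, 10, 15 compound; DMSO at 0.1% final. Cells washed with PBS, incubated 4 h at 22 °C with MTT (2 mg/ml). Formazan dissolved in DMSO and read at 570 nm; % lysis computed, IC50 by linear regression.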

[2] = tested on: Leishmania donovani; assay: Antileishmanial activity against Leishmania donovani MHOM/IN/1983/AG83 amastigotes by Giemsa staining; type: functional, organism-based
In short: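 Peritoneal macrophages from thioglycolate-elicited exudate (~2×10^6/ml), adhered overnight on coverslips in RPMI-1640 + 10% FBS at 37 °C, 5% CO2. Infected 6 h with stationary-phase AG83 promastigotes (2×10^7/ml), washed, then exposed 24 h to 0.5, 1, 3, 5, 10 compound. Methanol-fixed, Giemsa-stained; amastigotes per 200 macrophages counted against untreated controls.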

[3] = tested on: Leishmania donovani; assay: Antileishmanial activity against Leishmania donovani MHOM/IN/1983/AG83 promastigotes infected ip dosed BALB/c mouse assessed as reduction in spleen parasite burden administered two times per week for 4 weeks relative to control; type: functional; set-up: scale not given: the % may be the effect or the level left
In short: (§1)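 BALB/c mice (4-6 weeks) were infected iv with 2 × 10^7 freshly transformed promastigotes. One month later, groups were dosed ip in 0.2% Tween 80 in PBS (0.02 M), twice weekly for one month (8 doses); controls got vehicle only. Mice were killed one month post-treatment and spleen and liver were weighed. Parasite load came from Giemsa impression smears as organ weight (mg) × amastigotes per cell nucleus × 2 × 10^5. Values are mean ± S.E. of 5 mice; unpaired t-test.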

[4] = tested on: Leishmania donovani; assay: Antileishmanial activity against Leishmania donovani MHOM/IN/1983/AG83 promastigotes infected ip dosed BALB/c mouse assessed as reduction in liver parasite burden administered two times per week for 4 weeks relative to control; type: functional; set-up: scale not given: the % may be the effect or the level left; in short: as §1
[5] = tested on: Leishmania donovani; assay: Antileishmanial activity against Leishmania donovani MHOM/IN/1983/AG83 promastigotes infected BALB/c mouse assessed as liver weight at 12.5 mg/kg, ip administered two times per week for 4 weeks; type: functional; settings: route intraperitoneal; in short: as §1
[6] = tested on: Leishmania donovani; assay: Antileishmanial activity against Leishmania donovani MHOM/IN/1983/AG83 promastigotes infected BALB/c mouse assessed as spleen weight at 12.5 mg/kg, ip administered two times per week for 4 weeks; type: functional; settings: route intraperitoneal; in short: as §1
[7] = Toxicity against golden Syrian hamster peritoneal macrophages; type: cell-based, Mesocricetus auratus; settings: macrophage

IC50 [2] [µg/mL]	SMILES	IC50 [1] [µg/mL]	Activity [3] [%]	Activity [4] [%]	Activity [5] [mg]	Activity [6] [mg]	Activity [7] [µg/mL]
2.3 (≈ 7.61 µM)	c1cnc2c(OCOc3cccc4cccnc34)cccc2c1	2.4 (≈ 7.94 µM)	89	92	980	110	> 85
10 (≈ 27.9 µM)	Cc1ccc2cccc(OCCCOc3cccc4ccc(C)nc34)c2n1	13.5 (≈ 37.7 µM)					> 200
2.4 (≈ 6.21 µM)	Cc1ccc2cccc(OCCCCCOc3cccc4ccc(C)nc34)c2n1	2.8 (≈ 7.24 µM)	82	88.5	1020	135	> 85
2.7 (≈ 7.25 µM)	Cc1ccc2cccc(OCCCCOc3cccc4ccc(C)nc34)c2n1	3.2 (≈ 8.59 µM)	73.5	78	1125	190	> 90
2.9 (≈ 8.78 µM)	Cc1ccc2cccc(OCOc3cccc4ccc(C)nc34)c2n1	3.4 (≈ 10.3 µM)			1205	232	> 100

Continued, molecule first:

SMILES	IC50 [2] [µg/mL]	IC50 [1] [µg/mL]	Activity [3] [%]	Activity [4] [%]	Activity [5] [mg]	Activity [6] [mg]	Activity [7] [µg/mL]
N=C(N)c1ccc(OCCCCCOc2ccc(C(=N)N)cc2)cc1 [PENTAMIDINE]	2.8 (≈ 8.22 µM)	2.1 (≈ 6.17 µM)					> 90
O=c1ccc2cccc3c2n1CCO3 [OXAZINOQUINOLONE]	14 (≈ 74.8 µM)	16.5 (≈ 88.1 µM)					> 220
C[C@@H]1[C@H](O)[C@@H](C)/C=C/C=C/C=C/C=C/C=C/C=C/C=C/[C@H](O[C@@H]2O[C@H](C)[C@@H](O)[C@H](N)[C@@H]2O)C[C@@H]2O[C@](O)(C[C@@H](O)C[C@@H](O)[C@H](O)CC[C@@H](O)C[C@@H](O)CC(=O)O[C@H]1C)C[C@H](O)[C@H]2C(=O)O [AMPHOTERICIN B]	0.1 (≈ 0.108 µM)	0.16 (≈ 0.173 µM)					> 4
